PMC7970147 (Heliyon, 2021)

How the values were obtained:
[1] = biological target: T1, DsOBP69a (Drosophila suzukii, UniProt A0AB39ZGK5); test: Fluorescence competition binding assay with bis-ANS, recombinant DsOBP69a; conditions: for binding to DsOBP69a (in words): fluorescence competition binding assay
T1 sequence (A0AB39ZGK5 25-148): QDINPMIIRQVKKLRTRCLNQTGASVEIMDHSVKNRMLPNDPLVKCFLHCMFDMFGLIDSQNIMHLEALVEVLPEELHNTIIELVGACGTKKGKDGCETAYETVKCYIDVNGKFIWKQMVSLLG
Summary of the method: (§1)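 Recombinant D. suzukii OBP expressed in E. coli BL21(DE3) (pET-30a), recovered from inclusion bodies in 8 M urea, Ni-NTA purified, refolded and dialysed into 50 mM Tris-HCl pH 7.4. Protein (2 μmol L−1 final) plus bis-ANS was titrated with ligand (1 mmol L−1 methanol stock). Excitation was 295 nm, with a 300–550 nm scan. Ki = IC50/(1+[bis-ANS]/Kbis-ANS), with Kbis-ANS from a Scatchard plot.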

[2] = biological target: T2, DsOBP76a (Drosophila suzukii, UniProt A0AB39ZCT4); test: Fluorescence competition binding assay with bis-ANS, recombinant DsOBP76a; conditions: for binding to DsOBP76a (in words): fluorescence competition binding assay
T2 sequence (A0AB39ZCT4 30-153): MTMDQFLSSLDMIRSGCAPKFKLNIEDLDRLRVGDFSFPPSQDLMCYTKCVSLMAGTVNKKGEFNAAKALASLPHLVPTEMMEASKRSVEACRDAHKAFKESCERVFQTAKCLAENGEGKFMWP
Summary of the method: as §1

[3] = test system: DsOBP59h; conditions: ref Li et al., 2019; cited from earlier work
[4] = test system: DmOBP69a; conditions: ref Bentzur et al., 2018; cited from earlier work
[5] = test system: DmOBP76a; conditions: ref Billeter and Levine, 2015; cited from earlier work
[6] = test system: OBP28a; conditions: ref Gonzalez et al., 2019; cited from earlier work

| SMILES | binding to DsOBP69a (in words) [1] | binding to DsOBP76a (in words) [2] | affinity with DsOBP59h proteins (in words) [3] | Kd [1] [µM] | Kd [2] [µM] | also measured |
| --- | --- | --- | --- | --- | --- | --- |
| NC(=S)Nc1ccccc1 [N-Phenylthiourea] | not affinity | not affinity | not affinity |  |  |  |
| CCCCCC/C=C\CCCCCCCCCCOC(C)=O [11-cis-Vaccenyl acetate] | do not bind | do not bind |  |  |  | binding to DmOBP69a (in words) [4]: bind; binding to DmOBP76a (in words) [5]: bind |
| CCCCCC/C=C\CCCCCCCCCCCCCCC [(Z)-7-Tricosene] |  |  |  | 19.3 |  |  |
| O=C1C[C@@H](c2ccc(O)cc2)Oc2cc(O)cc(O)c21 [Naringenin] |  |  |  | 23.8 | 24.1 |  |
| CC[N+](CC)(CC(=O)Nc1c(C)cccc1C)Cc1ccccc1 [Denatonium benzoate] | not affinity | not affinity | not affinity |  |  |  |
| O=c1ccc2ccccc2o1 [Coumarin] |  |  | high affinity | 20.4 | 7.76 |  |
| COc1ccc2cc3[n+](cc2c1OC)CCc1cc2c(cc1-3)OCO2 [Berberine chloride] |  |  | high affinity | 7.21 | 7.64 |  |
| CC(=O)/C=C/C1=C(C)CCCC1(C)C [β-Ionone] |  |  |  | 4.03 | 3.37 | affinity with OBP28a (in words) [6]: strong affinity |
